Laboratory results reported in ChEMBL document CHEMBL2169744, “Discovery and optimization of potent and selective imidazopyridine and imidazopyridazine mTOR inhibitors” (Bioorg Med Chem Lett, 2012).
Converted amounts (≈) assume the structure as drawn.

How the values were obtained:
[1] = Clearance in rat at 1 mg/kg, iv; assay type: ADME, organism-based; design: dose 1 mg/kg, route intravenous; details: in vivo
[2] = Inhibition of mTORC1-mediated 4EBP1-phosphorylation in human U87 cells; assay type: cell-based, U-87MG ATCC; details: Homo sapiens, U-87 MG; read-out: IC50
[3] = Inhibition of mTORC2-mediated AKT Ser473-phosphorylation in human U87 cells; assay type: cell-based, U-87MG ATCC; details: U-87 MG
In short: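 Cell assay in U87 cells measuring pAKT (S473), n ≥ 2.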

[4] = biological target: Phosphatidylinositol 4,5-bisphosphate 3-kinase catalytic subunit alpha isoform (Homo sapiens, UniProt P42336); assay: Inhibition of PI3Kalpha by AlphaScreen assay
Chain of Phosphatidylinositol 4,5-bisphosphate 3-kinase catalytic subunit alpha isoform (P42336 whole entry, canonical isoform): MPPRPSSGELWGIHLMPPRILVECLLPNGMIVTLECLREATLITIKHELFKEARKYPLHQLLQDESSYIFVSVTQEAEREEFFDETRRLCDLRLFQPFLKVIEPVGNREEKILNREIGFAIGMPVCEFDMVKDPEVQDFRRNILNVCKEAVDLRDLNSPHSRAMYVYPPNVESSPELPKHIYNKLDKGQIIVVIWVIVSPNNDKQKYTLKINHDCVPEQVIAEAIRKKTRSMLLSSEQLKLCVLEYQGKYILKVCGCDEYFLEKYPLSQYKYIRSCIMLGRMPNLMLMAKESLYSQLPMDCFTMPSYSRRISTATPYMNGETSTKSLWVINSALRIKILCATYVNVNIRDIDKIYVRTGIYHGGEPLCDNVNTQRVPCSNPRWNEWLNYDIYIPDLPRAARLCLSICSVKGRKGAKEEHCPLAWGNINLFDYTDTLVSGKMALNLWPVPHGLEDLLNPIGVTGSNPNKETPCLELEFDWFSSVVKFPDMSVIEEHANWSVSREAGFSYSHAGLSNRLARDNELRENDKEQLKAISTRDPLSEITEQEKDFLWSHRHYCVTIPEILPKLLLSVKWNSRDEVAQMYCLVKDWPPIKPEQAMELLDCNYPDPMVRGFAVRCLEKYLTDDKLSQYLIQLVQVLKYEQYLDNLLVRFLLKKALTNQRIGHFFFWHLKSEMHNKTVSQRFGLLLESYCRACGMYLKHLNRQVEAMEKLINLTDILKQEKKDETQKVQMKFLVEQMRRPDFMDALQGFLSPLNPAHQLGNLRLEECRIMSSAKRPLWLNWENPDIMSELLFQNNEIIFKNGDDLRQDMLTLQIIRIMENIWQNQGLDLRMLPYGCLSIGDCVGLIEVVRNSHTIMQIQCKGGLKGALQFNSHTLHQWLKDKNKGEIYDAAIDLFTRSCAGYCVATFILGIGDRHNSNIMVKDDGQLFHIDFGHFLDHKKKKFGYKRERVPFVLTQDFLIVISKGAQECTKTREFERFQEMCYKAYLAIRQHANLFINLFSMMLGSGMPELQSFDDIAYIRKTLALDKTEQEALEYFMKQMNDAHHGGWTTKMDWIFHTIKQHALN

[5] = biological target: Serine/threonine-protein kinase mTOR (Homo sapiens, UniProt P42345); assay: Inhibition of mTOR by LanthaScreen assay
[6] = Solubility of the compound in simulated intestinal fluid; assay type: physicochemical
[7] = Plasma protein binding in rat at 5 mg/kg, po; assay type: ADME, organism-based; design: dose 5 mg/kg, route oral; details: read-out: PPB (converted)
Rattus norvegicus = species: Rattus norvegicus; assay: Unbound clearance in rat; assay type: ADME, organism-based; details: in vivo
[8] = AUC in rat at 0.5 mg/kg, iv; assay type: ADME, organism-based, Plasma; design: dose 0.5 mg/kg, route intravenous; details: plasma
[9] = Oral bioavailability in rat at 5 mg/kg; assay type: ADME, organism-based; details: in vivo
In short: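 Rat oral PK at 5.0 mpk in 1% Tween 80, 2% HPMC, 97% H2O, pH 2.2 (methanesulfonic acid).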

[10] = Volume of distribution at steady state in rat at 0.5 mg/kg, iv; assay type: ADME, organism-based; design: dose 0.5 mg/kg, route intravenous; details: in vivo, read-out: Vdss
[11] = Half life in rat at 0.5 mg/kg, iv; assay type: ADME, organism-based; design: dose 0.5 mg/kg, route intravenous; details: in vivo
[12] = Clearance in rat at 0.5 mg/kg, iv; assay type: ADME, organism-based; design: dose 0.5 mg/kg, route intravenous; details: in vivo
[13] = Oral bioavailability in rat at 1 mg/kg; assay type: ADME, organism-based; details: in vivo
[14] = Apparent permeability from basal to apical side of pig LLC-PK1 cells; assay type: ADME, cell-based, Sus scrofa
[15] = Efflux ratio of apparent permeability from basal to apical to apical to basal side of pig LLC-PK1 cells; assay type: ADME, cell-based, Sus scrofa
[16] = Solubility of the compound in 0.01 N HCl; assay type: physicochemical; details: buffer
[17] = Apparent permeability from apical to basal side of pig LLC-PK1 cells; assay type: ADME, cell-based, Sus scrofa
[18] = Solubility of the compound in phosphate buffered saline; assay type: physicochemical
[19] = Inhibition of mTORC1-mediated pS6 Ser240/244-phosphorylation in human U87MG cells; assay type: cell-based, U-87MG ATCC; details: U-87 MG
In short: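 Cell assay in U87MG cells measuring phosphorylation of the mTOR substrate S6 (S240/244), n ≥ 2.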

clearance [1]	IC50 [2]	IC50 [3]	IC50 [4]	IC50 [5]	solubility [6]	Vd [10]	half-life [11]	clearance [12]	SMILES	also measured
33.3 mL/min/kg	101 nM	12 nM	119 nM	3 nM					Cc1nc(N)nc(-c2c(Nc3cc[nH]n3)nc3ccc(-c4cccnc4)cn23)n1	
33.3 mL/min/kg	57 nM	6 nM	68 nM	3 nM					Cc1nc(N)nc(-c2c(Nc3ccn[nH]3)nc3ccc(-c4cncnc4C)cn23)n1	
33.3 mL/min/kg	326 nM	26 nM	306 nM	6 nM					Cc1nc(N)nc(-c2c(Nc3cc[nH]n3)nc3ccc(-c4ccncc4)cn23)n1	
	6390 nM		1140 nM	147 nM	1 µg/mL (≈ 2.6 µM)				Cc1nc(Nc2cccnc2)cc(-c2c(Nc3ccn[nH]3)nc3cccnn23)n1	
	210 nM		763 nM	13 nM	150 µg/mL (≈ 488 µM)	2 L/kg	51 min	38.3 mL/min/kg	Cc1nc(N)cc(-c2c(Nc3cc[nH]n3)nc3cccnn23)n1	fraction unbound [7]: 0.088; CL free (Rattus norvegicus): 26.1 L/h/kg; AUC [8]: 1 µM·h; bioavailability [9]: 100%
33.3 mL/min/kg	115 nM	29 nM	96 nM						CC(=O)Nc1cccc(-c2ccc3nc(Nc4cc[nH]n4)c(-c4nc(C)nc(N)n4)n3c2)c1	
	146 nM		105 nM	36 nM	> 200 µg/mL	3.2 L/kg	21.6 min	100 mL/min/kg	Cc1nc(Nc2cnn(C3CCOC3)c2)cc(-c2c(Nc3ccn[nH]3)nc3cccnn23)n1 (stereo not given)	
	706 nM		1140 nM	63 nM	7 µg/mL (≈ 21.8 µM)	1.3 L/kg	15.6 min	80 mL/min/kg	CNc1cc(-c2c(Nc3cc[nH]n3)nc3cccnn23)nc(C)n1	bioavailability [9]: 29%
	2170 nM		3020 nM	141 nM	14 µg/mL (≈ 47.9 µM)	0.62 L/kg	13.8 min	31.7 mL/min/kg	Cc1nccc(-c2c(Nc3ccn[nH]3)nc3cccnn23)n1	
33.3 mL/min/kg	93 nM	5 nM	85 nM	2 nM					Cc1nc(N)nc(-c2c(Nc3cc[nH]n3)nc3ccc(-c4cncnc4)cn23)n1	
33.3 mL/min/kg	58 nM	8 nM	144 nM	2 nM					Cc1nc(N)nc(-c2c(Nc3ccn[nH]3)nc3ccc(-c4cnn(C5CC5)c4)cn23)n1	
	45 nM		47 nM	3 nM	200 µg/mL (≈ 572 µM)	6.3 L/kg	49.2 min	43.3 mL/min/kg	CC(=O)Nc1cc(-c2c(Nc3cc[nH]n3)nc3cccnn23)nc(C)n1	fraction unbound [7]: 0.056; AUC [8]: 0.6 µM·h; bioavailability [9]: 46%
33.3 mL/min/kg	222 nM	23 nM	239 nM	4 nM					Cc1cc(-c2ccc3nc(Nc4cc[nH]n4)c(-c4nc(C)nc(N)n4)n3c2)ccn1	
33.3 mL/min/kg	276 nM	23 nM	463 nM	5 nM					Cc1nc(N)nc(-c2c(Nc3ccn[nH]3)nc3ccc(-c4cncn4C)cn23)n1	
	940 nM		4580 nM	67 nM		0.6 L/kg	39.6 min	10 mL/min/kg	CC(=O)Nc1cc(-c2c(Nc3ccn(C)n3)nc3ccccn23)nc(C)n1	fraction unbound [7]: 0.056; CL free (Rattus norvegicus): 10.8 L/h/kg; AUC [8]: 2.3 µM·h; bioavailability [9]: 4%
33.3 mL/min/kg	652 nM	54 nM	393 nM	21 nM					Cc1nc(N)nc(-c2c(Nc3cc[nH]n3)nc3ccc(-c4ccccc4C)cn23)n1	
				23 nM	8.4 µg/mL (≈ 27.3 µM)				Cc1nc(N)nc(-n2c(Nc3ccn[nH]3)nc3ccccc32)n1	bioavailability [13]: 6%; Papp B→A [14]: 35.4 ×10⁻⁶ cm/s; efflux ratio [15]: 1.7; solubility [16]: 3.7 µg/mL (≈ 12 µM); Papp A→B [17]: 20.3 ×10⁻⁶ cm/s; solubility [18]: 8.4 µg/mL (≈ 27.3 µM); IC50 [19]: 166 nM
